ChEMBL document CHEMBL5335820, “Novel quinolinepiperazinyl-aryltetrazoles targeting the blood stage of Plasmodium falciparum” (RSC Med Chem, 2024)

What was measured:
Plasmodium falciparum [1] = experiment: Antiplasmodial activity against chloroquine sensitive Plasmodium falciparum 3D7 infected in human erythrocytes assessed as inhibition of parasite growth at 100 uM incubated for 72 hrs by SYBR green I staining based fluorescence plate reader analysis relative to control; format: functional; conditions: 3D7, Erythrocyte
In short: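 Pf3D7 grown in O+ human erythrocytes at 4% haematocrit, Albumax (0.05%)-RPMI, 37 °C, 5% O2/5% CO2/90% N2, sorbitol-synchronised at ring stage. Single-point screen at 100 μM, final DMSO 0.4%, triplicate wells, 72 h. Read-out by SYBR Green I lysis buffer (Tris pH 7.5, EDTA, saponin, Triton X-100), 1 h dark at 37 °C, ex 485/em 530 nm. Growth expressed relative to untreated culture.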

[2] = Selectivity index, ratio of CC50 for human Huh-7 cells to IC50 for antiplasmodial activity against chloroquine resistant Plasmodium falciparum INDO infected in human erythrocytes; format: toxicity, cell-based; conditions: read-out: Ratio CC50/IC50
In short: (§1)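 Selectivity index = CC50 / PfINDO IC50. CC50 came from MTT assays: 10^4 HEK293 or HUH7 cells per well, seeded overnight and exposed to 0–100 μM for 24 h, then MTT for 4 h at 37 °C with formazan dissolved in DMSO and read at A570. Controls were 0.8% DMSO (full growth) and 10% DMSO (zero growth).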

[3] = Selectivity index, ratio of CC50 for human HEK293 cells to IC50 of chloroquine resistant Plasmodium falciparum INDO infected in human erythrocytes; format: toxicity, cell-based; conditions: read-out: Ratio CC50/IC50; in short: as §1
Plasmodium falciparum [4] = experiment: Antiplasmodial activity against chloroquine resistant Plasmodium falciparum INDO infected in human erythrocytes assessed as inhibition of parasite growth at 100 uM incubated for 72 hrs by SYBR green I staining based fluorescence plate reader analysis relative to control; format: functional; conditions: Erythrocyte
In short: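 Single-concentration screen at 100 μM against PfINDO, triplicate wells, 72 h. Final DMSO was 0.4%. Growth was read by SYBR Green I lysis (excitation 485, emission 530 nm) and expressed relative to untreated culture, taken as 100% growth.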

Plasmodium falciparum [5] = experiment: Antiplasmodial activity against chloroquine resistant Plasmodium falciparum INDO infected in human erythrocytes assessed as inhibition of parasite growth incubated for 72 hrs by SYBR green I staining based fluorescence plate reader analysis; format: functional, organism-based; conditions: Erythrocyte
In short: (§2)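 Pf3D7 or PfINDO was cultured in O+ human erythrocytes at 37 °C under 5% O2/5% CO2/90% N2 and ring-synchronised with 5% sorbitol. Cultures were exposed to 0–100 μM in triplicate for 72 h, with final DMSO 0.4%. After SYBR Green I lysis buffer (1 h, dark, 37 °C), fluorescence was read at 485/530 nm. Chloroquine-well counts were subtracted as background, and IC50 was obtained by non-linear regression.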

Plasmodium falciparum [6] = experiment: Antiplasmodial activity against chloroquine sensitive Plasmodium falciparum 3D7 infected in human erythrocytes assessed as inhibition of parasite growth incubated for 72 hrs by SYBR green I staining based fluorescence plate reader analysis; format: functional, organism-based; conditions: 3D7, Erythrocyte; in short: as §2
[7] = Cytotoxicity against human HEK293 cells assessed as reduction in cell viability incubated for 24 hrs by MTT assay; format: toxicity, cell-based
[8] = Resistance index, ratio of IC50 of chloroquine resistant Plasmodium falciparum INDO to chloroquine sensitive Plasmodium falciparum 3D7; format: functional
In short: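 Resistance index = IC50 against PfINDO / IC50 against Pf3D7. Both IC50s came from 72 h SYBR Green I assays.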

[9] = Cytotoxicity against human Huh-7 cells assessed as reduction in cell viability incubated for 24 hrs by MTT assay; format: toxicity, cell-based
Plasmodium falciparum [10] = experiment: Antimalarial activity against chloroquine resistant late schizont Plasmodium falciparum INDO infected in human erythrocytes assessed as inhibition of parasite growth incubated for 12 hrs; format: functional, organism-based; conditions: Erythrocyte
In short: (§3)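 PfINDO cultures were staged at 0–6 h (rings), 18–22 h (trophozoites), 30–34 h (early schizonts) and 40–44 h (late schizonts) post-invasion. Each was exposed to varying concentrations for 12 h, washed free of compound by centrifugation, and grown 48 h in drug-free medium. IC50 came from growth curves, with untreated culture as 100% and chloroquine-treated culture as 0% growth.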

Plasmodium falciparum [11] = experiment: Antimalarial activity against chloroquine resistant early schizont Plasmodium falciparum INDO infected in human erythrocytes assessed as inhibition of parasite growth incubated for 12 hrs; format: functional, organism-based; conditions: Erythrocyte; in short: as §3
Plasmodium falciparum [12] = experiment: Antimalarial activity against chloroquine resistant trophozoites-stage Plasmodium falciparum INDO infected in human erythrocytes assessed as inhibition of parasite growth incubated for 12 hrs; format: functional, organism-based; conditions: Erythrocyte; in short: as §3
Plasmodium falciparum [13] = experiment: Antiplasmodial activity against chloroquine resistant ring-stage Plasmodium falciparum INDO infected in human erythrocytes assessed as inhibition of parasite growth incubated for 12 hrs; format: functional, organism-based; conditions: Erythrocyte; in short: as §3

Row | SMILES | inhibition at 100 µM (Plasmodium falciparum [1]) | selectivity ratio [2] | selectivity ratio [3] | inhibition at 100 µM (Plasmodium falciparum [4]) | IC50 (Plasmodium falciparum [5]) | IC50 (Plasmodium falciparum [6]) | CC50 at 24 h [7] | Ratio IC50 [8] | CC50 at 24 h [9] | IC50 (Plasmodium falciparum [10]) | IC50 (Plasmodium falciparum [11]) | IC50 (Plasmodium falciparum [12]) | IC50 (Plasmodium falciparum [13])
1 | O=C(Cn1nnc(-c2cccc(Br)c2)n1)N1CCN(c2ccnc3cc(Cl)ccc23)CC1 | > 50% | > 44.5 | 44.5 | > 50% | 8.99 µM | 10.5 µM | > 400 µM | 0.86 | > 400 µM |  |  |  | 
2 | COc1ccc(-c2nnn(CCCN3CCN(c4ccnc5cc(Cl)ccc45)CC3)n2)cc1OC | > 50% | 21.7 | 67 | > 50% | 5.97 µM | 4.84 µM | > 400 µM | 1.23 | 129 µM |  |  |  | 
3 | O=C(Cn1nnc(-c2ccc([N+](=O)[O-])cc2)n1)N1CCN(c2ccnc3cc(Cl)ccc23)CC1 | > 50% | > 179 | 179 | > 50% | 2.24 µM | 1.65 µM | > 400 µM | 1.36 | > 400 µM | 6.29 µM | 5.46 µM | 4.72 µM | 10.3 µM
4 | Clc1cccc(-c2nnn(CCCN3CCN(c4ccnc5cc(Cl)ccc45)CC3)n2)c1 | > 50% | > 20.1 | 20.1 | > 50% | 19.9 µM | 10.7 µM | > 400 µM | 1.87 | > 400 µM |  |  |  | 
5 | O=[N+]([O-])c1cccc(-c2nnn(CCCN3CCN(c4ccnc5cc(Cl)ccc45)CC3)n2)c1 | > 50% | 4.45 | 24.7 | > 50% | 16.2 µM | 9.17 µM | > 400 µM | 1.76 | 72 µM |  |  |  | 
6 | Clc1ccc(-c2nnn(CCCN3CCN(c4ccnc5cc(Cl)ccc45)CC3)n2)cc1 | > 50% | > 139 | 139 | > 50% | 2.87 µM | 1.11 µM | > 400 µM | 2.58 | > 400 µM | 7.64 µM | 3.93 µM | 12.2 µM | 4.07 µM
7 | Fc1ccc(-c2nnn(CCCN3CCN(c4ccnc5cc(Cl)ccc45)CC3)n2)cc1 | > 50% | > 99 | 99 | > 50% | 4.04 µM | 2.07 µM | > 400 µM | 1.96 | > 400 µM | 1.85 µM | 1.68 µM | 2.8 µM | 1.72 µM
8 | O=C(Cn1nnc(-c2ccc(F)cc2)n1)N1CCN(c2ccnc3cc(Cl)ccc23)CC1 | > 50% | 1.95 | 32.2 | > 50% | 12.4 µM | 15.6 µM | > 400 µM | 0.8 | 24.2 µM |  |  |  | 
9 | Fc1cccc(-c2nnn(CCCN3CCN(c4ccnc5cc(Cl)ccc45)CC3)n2)c1 | > 50% | > 28.1 | 28.1 | > 50% | 14.2 µM | 22.9 µM | > 400 µM | 0.62 | > 400 µM |  |  |  | 
10 | O=C(Cn1nnc(-c2cccc(F)c2)n1)N1CCN(c2ccnc3cc(Cl)ccc23)CC1 | > 50% | > 47.3 | 47.3 | > 50% | 8.46 µM | 8.14 µM | > 400 µM | 1.04 | > 400 µM |  |  |  | 
11 | CC(C)c1ccc(-c2nnn(CCCN3CCN(c4ccnc5cc(Cl)ccc45)CC3)n2)cc1 | > 50% | > 47.8 | 47.8 | > 50% | 8.37 µM | 3.12 µM | > 400 µM | 2.69 | > 400 µM |  |  |  | 
12 | Cc1ccc(-c2nnn(CCCN3CCN(c4ccnc5cc(Cl)ccc45)CC3)n2)cc1 | > 50% | 48.8 | 63 | > 50% | 6.35 µM | 8 µM | > 400 µM | 0.79 | 310 µM |  |  |  | 
13 | COc1cccc(-c2nnn(CCCN3CCN(c4ccnc5cc(Cl)ccc45)CC3)n2)c1 | > 50% | > 52.2 | 44.6 | > 50% | 7.66 µM | 9.9 µM | 342 µM | 0.77 | > 400 µM |  |  |  | 
14 | O=C(Cn1nnc(-c2ccc(Cl)cc2)n1)N1CCN(c2ccnc3cc(Cl)ccc23)CC1 | > 50% | > 28.7 | 28.7 | > 50% | 14 µM | 32.1 µM | > 400 µM | 0.43 | > 400 µM |  |  |  | 
15 | O=C(Cn1nnc(-c2ccc(Br)cc2)n1)N1CCN(c2ccnc3cc(Cl)ccc23)CC1 | > 50% | > 35.6 | 35.6 | > 50% | 11.2 µM | 17.5 µM | > 400 µM | 0.64 | > 400 µM |  |  |  | 
